SMILES strings stand for the structures.

This data set in a line: Toxicity liver stage against HepG2, at 10uM. Type of data set: cell-based. Details: test concentration 10 uM, cell line HepG2-A16-CD81EGFP. The conditions noted are these: human, HepG2-A16-CD81EGFP cells; read-out: INHIBITION
The essentials:
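Uninfected HepG2-A16-CD81EGFP cells, 3 × 10^3 per well, 1536-well, plated on prespotted compound at 10 μM final, parasite-free screening media added to match infected plates; puromycin 10 μM positive, DMSO 0.5% negative; run in parallel with 48 h PbLuc assay at 37 °C, 5% CO2; viability by CellTiter-Glo luminescence, normalized to controls.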
In the case of `O=C1CCC(=O)N1CCN1CCC(=Cc2ccccc2)CC1`, the cytotoxicity at 10 µM was found to be 8.82%.
For `CCc1ccc(CNC(=O)NC(C)CN2CCOCC2)s1` (configuration not stated), the cytotoxicity at 10 µM is -1.84%.
The figure for `N#Cc1ccc(OCC(O)CN2CCC(c3ccn[nH]3)CC2)cc1` (configuration not stated) is -3.33%; for `OC(CNc1ccncn1)CN1CCCCCC1` (configuration not stated) it is -0.271%.
Then `COc1cc(CNCCC(N)=O)c2c(c1)CC(C)O2` (configuration not stated), with 8.41%; and `CC(C)N(C)CC(=O)Nc1ccc(-n2ccc(C(N)=O)n2)cc1`, with -3.54%.
Then `CNC(=O)NC(=O)COc1c(C(C)=O)ccc(Cl)c1Cl`, with 26.6%; and `CCN1C(=O)CCCC12CCCN(C(=O)c1conc1C)C2` (configuration not stated), with 4.57%; and `Cc1cnn(CC2CCN(CC(O)Cn3cccn3)CC2)c1` (configuration not stated), with -1.66%.
Consider `O=C(N1CCCC1)N1CCC(Nc2ccncn2)CC1`, for which the cytotoxicity at 10 µM is -42.1%.
On to `CC(C)(Oc1ccc(C(N)=O)cc1)C(=O)N(CCC#N)CC1CCCO1` (configuration not stated), for which the cytotoxicity at 10 µM amounted to 5.55%.
For `CC(O)c1cnn(-c2ccccc2)c1` (configuration not stated), the cytotoxicity at 10 µM was -1.55%.
The figure for `Cc1occc1C(=O)NCC(=O)NCCOc1cccc(Cl)c1` is 0.0264%; for `COCCN(C)C[C@@H]1CN(c2nc(C)cc(C)n2)C[C@@H]1CO` it is -10.3%.
In the case of `O=c1c2c[nH]c(N3CCC(O)CC3)nc-2cn1Cc1cccc(F)c1`, the cytotoxicity at 10 µM turned out to be 20.6%.
The figure for `COc1cc(NC(=O)C2CC(=O)N(c3cccc(Br)c3)C2)ncn1` (configuration not stated) is 33.4%.
As for `CCOC(=O)CCNC(=O)N1CCOC(Cc2cccc(OC)c2)C1` (configuration not stated), the cytotoxicity at 10 µM was -1.13%.
The figure for `COCC(=O)N(C)Cc1ccc(OCc2cccs2)cc1` is 1.73%; for `CC(C)COC(=O)N1CC(=O)N(Cc2ccco2)CC(O)C1` (configuration not stated) it is -1.7%.
Take `CC(=O)N1CCC2(CC1)C(=O)N(c1ccc(C)nc1)CCN2CC(C)C`: the cytotoxicity at 10 µM worked out at 22.2%.
Then `O=C(Nc1ccccn1)C1CC(=O)N(Cc2ccccn2)C1` (configuration not stated), with 2.84%; and `Cc1cccc(N(CC(=O)N2CCCCC2)C(=O)C2CCCO2)c1` (configuration not stated), with -1.52%.
In the case of `COc1nc2ccn(CCc3scnc3C)c(=O)c2cc1C#N`, the cytotoxicity at 10 µM came out at 12.8%.
For the compound `CN(Cc1nnc2n1CCC2)S(=O)(=O)c1ccc(Br)cc1Cl`, the cytotoxicity at 10 µM was -6.08%.
On to `NC(=O)NC(=O)CCSCc1coc(-c2cccc(Cl)c2)n1`, for which the cytotoxicity at 10 µM is -1.23%.
As to `COc1cccc(CC(=O)N2CCC(NCc3c[nH]nc3C)CC2)c1`, the cytotoxicity at 10 µM is -8.98%.
For the compound `COc1cccc(C(CO)NC(=O)Cc2cccc(C)c2)c1` (configuration not stated), the cytotoxicity at 10 µM came to 4.53%.
On to `CCc1cc(CN(C)C(=O)c2cnc3c(c2)nc(N)n3CC)on1`, for which the cytotoxicity at 10 µM was found to be 1.3%.
The figure for `CC(=O)N1CCC(NC(=O)CN2CCCc3c(C)ccc(F)c32)CC1` is -5.82%; for `Cc1cnc(CN(C)C2CCN(CCn3cc(C#N)cn3)C2)o1` (configuration not stated) it is -5.45%; for `Cc1cc(C)n(CC2CN(Cc3cnc(C)s3)CCO2)n1` (configuration not stated) it is -19.7%.
As to `COc1ccc(CN2CCc3ncnc(C4CC4)c3CC2)cc1`, the cytotoxicity at 10 µM was -148%.
As for `COc1cc(N2C[C@@H]3COC[C@]3(COCc3cccc(C)n3)C2)ncn1`, the cytotoxicity at 10 µM stood at 12.4%.
Then `Cc1nnc2n1CCN(C(=O)c1cc(Br)c(Cl)[nH]1)C2`, with -12.7%; and `Cc1cccn2cc(CNS(=O)(=O)N3CCOCC3)nc12`, with -6.6%.
The figure for `O=C(NCCc1ccccn1)N1CCSC2(CCCCC2)C1` is -18.6%.
Turning to `COc1ccc(NC(C)C(=O)NCCc2cccs2)cc1F` (configuration not stated), the cytotoxicity at 10 µM is -13.5%.
The figure for `CCc1nc(CN2CCCC(NCc3nc4ccccc4o3)C2)no1` (configuration not stated) is -3.81%; for `NC(=O)NC(=O)CNC1(c2ccc(Cl)cc2)CCC1` it is 9.23%; for `CN1CCN(C(=O)c2n[nH]c3c2CN(C2CCOCC2)CC3)CC1` it is 3.41%.
Take `Cc1cn2c(n1)C(CNCc1ccc(C)s1)CCC2` (configuration not stated): the cytotoxicity at 10 µM was -26.3%.
Take `Cc1ccc(N2CCC(C3CCN(CC(C)C)CC3)C2)nn1` (configuration not stated): the cytotoxicity at 10 µM was -6.81%.
The figure for `c1cnn(CCN2CCOC(Cn3cccn3)C2)c1` (configuration not stated) is -10.3%.
The figure for `CC(=O)N1N=C(c2cccs2)OC1C(=O)NCCc1cccc(Cl)c1` (configuration not stated) is -1.66%; for `Cc1cc2n(n1)CC(CNC1CCN(Cc3ccccn3)CC1)CN2` (configuration not stated) it is 3.67%.
Take `CN1N=C(C(=O)N2CCCC(CCc3ccccc3)C2)CCC1=O` (configuration not stated): the cytotoxicity at 10 µM was -10.5%.
Then `NCc1cc(NCC(c2ccccn2)N2CCOCC2)ncn1` (configuration not stated), with -47.5%; and `CCc1cc(N(C)Cc2cc[nH]n2)n2nc(C)c(C)c2n1`, with 24%; and `COc1ccccc1OC1(C(=O)O)CCN(c2cnccn2)CC1`, with -27.5%.
On to `CC(C)c1cc(O)nc(C2CCCN2C(=O)C(C)(C)C)n1` (configuration not stated), for which the cytotoxicity at 10 µM was -17.8%.
In the case of `O=C(NCc1ccoc1)c1ccc(C2CCCN2CC2CCOCC2)s1` (configuration not stated), the cytotoxicity at 10 µM came to 6.7%.
The figure for `CC(C1CCN(Cc2cnn(C)c2C2CC2)CC1)N(C)C` (configuration not stated) is 7.88%.
The figure for `O=C(c1cc(-n2cccn2)ccc1Cl)N1CCC(N2CCCC2=O)CC1` is -2.08%; for `Cc1noc(-c2ccc(N3CCCC(C(=O)c4nccn4C)C3)nc2)n1` (configuration not stated) it is -6.58%; for `O=S(=O)(CC1CCOCC1)NCc1ccnc(O)c1` it is -5.47%.
In the case of `CCC1c2cccn2CCN1C(=O)c1cc(OC)nc(OC)n1` (configuration not stated), the cytotoxicity at 10 µM was 15%.
Then `Cc1ccc(C(=O)N2CCc3ncnc(-c4cnn(C)c4)c3CC2)cn1`, with 7.83%; and `NC(=O)Nc1cccc(F)c1C(=O)NC1CCCC1`, with -8.64%.
As for `CN(C)C[C@@H]1C[C@@H]2CN(C(=O)c3ccoc3)CC[C@@H]2N1CC1CC1`, the cytotoxicity at 10 µM is 6.71%.
On to `Cn1ccnc1CN1CC[C@H]2CO[C@H](CNc3ncccn3)[C@H]2C1`, for which the cytotoxicity at 10 µM was -5.81%.
Consider `COc1cc(NCc2c(C)noc2C)c(OC)cc1Cl`, for which the cytotoxicity at 10 µM amounted to 47%.
As to `O=C(NCCNc1ccccn1)NCC1CCS(=O)(=O)C1` (configuration not stated), the cytotoxicity at 10 µM amounted to 1.48%.
The figure for `CCN(Cc1ccccc1)C(=O)CCN1C[C@@H](C(=O)O)[C@H](C2CC2)C1` is 6.94%.
Consider `CCCN(Cc1cnn(C)c1)S(=O)(=O)c1cc(C)cc(F)c1`, for which the cytotoxicity at 10 µM worked out at 16.2%.
Then `CCN(CC1CCCO1)S(=O)(=O)c1cc(NC(C)=O)ccc1C` (configuration not stated), with 1.82%; and `COc1cccc([C@@]2(O)CC[C@@H]3CN(C(=O)c4c[nH]nc4C)C[C@@H]32)c1`, with 2.67%.
Then `CCn1cc(C(=O)N2CCCC(c3noc(C)n3)C2)cn1` (configuration not stated), with 2.17%.
For `COc1ncccc1CN1CC[C@H]2O[C@@H](c3nnc(C)o3)CC[C@H]21`, the cytotoxicity at 10 µM was 9.6%.
Turning to `Cc1ccc(CN(CCN(C)C)C(=O)Nc2cnn(C)c2)s1`, the cytotoxicity at 10 µM stood at 4.16%.
Then `Cc1nc(C)n(CC2CCCN2Cc2nnc(-c3ccco3)o2)n1` (configuration not stated), with 11.4%; and `Cc1cnccc1N1CCCN(Cc2ccc(-c3cc[nH]n3)o2)CC1`, with -5.13%.
Then `Cc1nnc(NCC(c2ccco2)N2CCCCC2)c(C#N)c1C` (configuration not stated), with -5.23%; and `Cc1cccc(C(=O)N2CCO[C@H]3[C@H](OCCN(C)C)CC[C@@H]32)n1`, with 3.31%; and `Cc1cnn(CC(C)NCc2csc(-c3cccs3)n2)c1` (configuration not stated), with -5.8%.
Then `Cc1cscc1-c1nc(C2CCOC2)no1` (configuration not stated), with 8.4%; and `Nc1nc2c(c(NCc3cnc4c(c3)CCC4)n1)CCNC2`, with 1.98%; and `c1nc(N2CCCCC2Cn2cncn2)c2sccc2n1` (configuration not stated), with 9.43%.
For `Cc1ccc(N2CCCN(C(=O)c3cc(Cl)c[nH]3)CC2)nn1`, the cytotoxicity at 10 µM was -9.12%.
On to `Cc1nc(C)n(C2CCCN(C(=O)c3cn4cccnc4n3)C2)n1` (configuration not stated), for which the cytotoxicity at 10 µM was -0.776%.
On to `CSCCC1c2nc[nH]c2CCN1Cc1ccccc1C(F)(F)F` (configuration not stated), for which the cytotoxicity at 10 µM was found to be 1.09%.
Then `CCN(Cc1cnn(C)c1)C(=O)c1ccc(C)c(N2CCNC2=O)c1`, with -7.08%; and `COCCC(=O)N1CCCN(Cc2nccn2C(C)C)CC1`, with -10.1%.
The figure for `COCC(C)(O)CNC(=O)c1cc(-c2cc(OC)ccc2OC)nn1C` (configuration not stated) is -6.42%.
With `Cc1cc(N2CCCC2c2nc(C)cc(CCC(=O)O)n2)ncn1` (configuration not stated), the cytotoxicity at 10 µM is -17.1%.
`CCc1cc(C(=O)N2CCCC2c2nc(O)cc(CC)n2)on1` (configuration not stated): the cytotoxicity at 10 µM was -7%.
The figure for `O=C(C1CCCOC1)N1CCCCc2ccccc21` (configuration not stated) is -5.51%.
Then `COCC(=O)NCc1cc(=O)n2c(n1)CN(Cc1ccccc1)CCC2`, with -103%; and `CCN(C(c1cccnc1)c1ccc2c(c1)CCC2)S(C)(=O)=O` (configuration not stated), with 5.82%.
Then `O=C(O)c1ccnc(-c2ccnc(COc3ccc(Cl)cc3)n2)c1`, with -6.67%; and `Cc1cc(C)c(CNC(=O)N2CCN(c3ccncc3)CC2)c(=O)[nH]1`, with -3.57%; and `O=C1c2cccnc2OC(CN2CCOCC2)CN1Cc1cccs1` (configuration not stated), with -3.35%.
Take `CC(NC(=O)NCC(C)(C)C(N)=O)c1nc(-c2ccccc2)cs1` (configuration not stated): the cytotoxicity at 10 µM was found to be 12.7%.
`COCC(C)(C#N)NC(=O)COc1ccccc1Br` (configuration not stated): the cytotoxicity at 10 µM came out at 5.67%.
With `CCN(CC(F)(F)F)C(=O)C1CCCN(Cc2ccccn2)C1` (configuration not stated), the cytotoxicity at 10 µM is -2.3%.
Then `Cc1cc(C(=O)N2CC[C@@H](O)[C@@H]2Cc2ccccc2)no1`, with -1.36%; and `Cc1nc(SC2CCN(c3sccc3C#N)C2=O)oc1C` (configuration not stated), with -4.92%.
The figure for `O=C(C1CCOCC1)N1C[C@H]2CCC[C@@]2(COc2ccccn2)C1` is -0.587%.

Values taken from ChEMBL document CHEMBL4513216, “Probing the Open Global Health Chemical Diversity Library for Multistage-Active Starting Points for Next-Generation Antimalarials” (ACS Infect Dis, 2020).
